Test results taken from ChEMBL document CHEMBL1152541, “Staurosporine tethered peptide ligands that target cAMP-dependent protein kinase (PKA): optimization and selectivity profiling” (Bioorg Med Chem, 2009).
*1 amine or outer side, *2 acyl side, *3 side chain or, on linkers, in order; H or OH if unused. Where a SMILES comes first, the peptide text is derived from it. Bridges are numbered along the chain shown (N, C = ends). [ ]: non-standard residue; d: D form. The star is where a group is joined. Staurosporine = CO[C@@H]1[C@H](N(C)*)C[C@H]2O[C@]1(C)n1c3ccccc3c3c4c(c5c6ccccc6n2c5c31)C(=O)NC4; Suc = O=C(CCC(=O)[*:2])[*:1]; Dap = NC[C@H](N)C(=O)O; βAla = NCCC(=O)O

What was measured:
[1] = system: Tyrosine-protein kinase ABL1 (Homo sapiens), P00519 [T315I]; assay: Binding affinity to human ABL1 T315I mutant at 500 nM by cell-based competition binding assay relative to control in presence of DTT
Outline: (§1)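 Kinase binding profiling ran on a commercial (Ambit) competitive binding screen against a panel of 90 kinases. The screen used reducing conditions with 7.5 mM DTT. To withstand the DTT, the bivalent ligand was tested as its amide isostere, with the disulfide replaced. A staurosporine derivative carrying a 3 β-alanine linker was run as the reference compound.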

[2] = molecular target: Tyrosine-protein kinase JAK2 (Homo sapiens) (UniProt O60674); assay: Binding affinity to human JAK2 kinase domain 2 at 500 nM by cell-based competition binding assay relative to control in presence of DTT
Sequence of Tyrosine-protein kinase JAK2 (Homo sapiens) (O60674 whole entry, the tested form may be a part): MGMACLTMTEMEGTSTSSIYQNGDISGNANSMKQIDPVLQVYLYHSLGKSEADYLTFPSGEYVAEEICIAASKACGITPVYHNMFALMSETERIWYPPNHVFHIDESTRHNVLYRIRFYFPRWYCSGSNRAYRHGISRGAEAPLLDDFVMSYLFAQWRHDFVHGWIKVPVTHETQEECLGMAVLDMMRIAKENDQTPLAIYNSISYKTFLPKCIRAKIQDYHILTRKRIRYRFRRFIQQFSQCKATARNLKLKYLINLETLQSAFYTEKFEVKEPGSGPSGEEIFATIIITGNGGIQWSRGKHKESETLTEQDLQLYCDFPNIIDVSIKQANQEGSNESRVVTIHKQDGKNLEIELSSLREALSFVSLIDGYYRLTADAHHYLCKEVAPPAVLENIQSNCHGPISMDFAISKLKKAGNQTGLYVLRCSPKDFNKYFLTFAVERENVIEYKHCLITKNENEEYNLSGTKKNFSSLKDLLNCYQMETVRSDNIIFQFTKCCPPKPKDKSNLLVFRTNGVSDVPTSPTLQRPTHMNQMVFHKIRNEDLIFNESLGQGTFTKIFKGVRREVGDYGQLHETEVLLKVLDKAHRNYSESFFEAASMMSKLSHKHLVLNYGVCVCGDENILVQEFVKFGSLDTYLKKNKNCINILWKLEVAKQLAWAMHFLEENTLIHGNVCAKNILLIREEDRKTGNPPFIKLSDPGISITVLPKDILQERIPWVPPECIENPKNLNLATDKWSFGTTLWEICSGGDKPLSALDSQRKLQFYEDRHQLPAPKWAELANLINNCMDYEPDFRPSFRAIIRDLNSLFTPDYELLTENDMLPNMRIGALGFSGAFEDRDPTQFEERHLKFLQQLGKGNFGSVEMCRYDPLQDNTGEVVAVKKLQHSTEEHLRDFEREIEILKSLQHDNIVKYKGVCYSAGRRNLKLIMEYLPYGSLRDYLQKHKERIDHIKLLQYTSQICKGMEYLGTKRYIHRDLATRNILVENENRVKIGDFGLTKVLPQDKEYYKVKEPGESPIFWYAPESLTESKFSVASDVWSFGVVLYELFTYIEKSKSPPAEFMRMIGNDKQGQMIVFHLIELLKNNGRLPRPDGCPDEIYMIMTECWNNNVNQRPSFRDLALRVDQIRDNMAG
Outline: (§2)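 Competition binding screen (Ambit) across a panel of 90 kinases, scoring test ligand displacement of each kinase's binding relative to control. The screen ran under reducing conditions with 7.5 mM DTT.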

[3] = molecular target: Mast/stem cell growth factor receptor Kit (Homo sapiens) (UniProt P10721); assay: Binding affinity to human KIT at 500 nM by cell-based competition binding assay relative to control in presence of DTT; outline: as §2
[4] = system: Tyrosine-protein kinase ABL1 (Homo sapiens), P00519 [E255K]; assay: Binding affinity to human ABL1 E255K mutant at 500 nM by cell-based competition binding assay relative to control in presence of DTT; outline: as §1
[5] = molecular target: Hepatocyte growth factor receptor (Homo sapiens) (UniProt P08581); assay: Binding affinity to human MET at 500 nM by cell-based competition binding assay relative to control in presence of DTT
Sequence of Hepatocyte growth factor receptor (Homo sapiens) (P08581 whole entry): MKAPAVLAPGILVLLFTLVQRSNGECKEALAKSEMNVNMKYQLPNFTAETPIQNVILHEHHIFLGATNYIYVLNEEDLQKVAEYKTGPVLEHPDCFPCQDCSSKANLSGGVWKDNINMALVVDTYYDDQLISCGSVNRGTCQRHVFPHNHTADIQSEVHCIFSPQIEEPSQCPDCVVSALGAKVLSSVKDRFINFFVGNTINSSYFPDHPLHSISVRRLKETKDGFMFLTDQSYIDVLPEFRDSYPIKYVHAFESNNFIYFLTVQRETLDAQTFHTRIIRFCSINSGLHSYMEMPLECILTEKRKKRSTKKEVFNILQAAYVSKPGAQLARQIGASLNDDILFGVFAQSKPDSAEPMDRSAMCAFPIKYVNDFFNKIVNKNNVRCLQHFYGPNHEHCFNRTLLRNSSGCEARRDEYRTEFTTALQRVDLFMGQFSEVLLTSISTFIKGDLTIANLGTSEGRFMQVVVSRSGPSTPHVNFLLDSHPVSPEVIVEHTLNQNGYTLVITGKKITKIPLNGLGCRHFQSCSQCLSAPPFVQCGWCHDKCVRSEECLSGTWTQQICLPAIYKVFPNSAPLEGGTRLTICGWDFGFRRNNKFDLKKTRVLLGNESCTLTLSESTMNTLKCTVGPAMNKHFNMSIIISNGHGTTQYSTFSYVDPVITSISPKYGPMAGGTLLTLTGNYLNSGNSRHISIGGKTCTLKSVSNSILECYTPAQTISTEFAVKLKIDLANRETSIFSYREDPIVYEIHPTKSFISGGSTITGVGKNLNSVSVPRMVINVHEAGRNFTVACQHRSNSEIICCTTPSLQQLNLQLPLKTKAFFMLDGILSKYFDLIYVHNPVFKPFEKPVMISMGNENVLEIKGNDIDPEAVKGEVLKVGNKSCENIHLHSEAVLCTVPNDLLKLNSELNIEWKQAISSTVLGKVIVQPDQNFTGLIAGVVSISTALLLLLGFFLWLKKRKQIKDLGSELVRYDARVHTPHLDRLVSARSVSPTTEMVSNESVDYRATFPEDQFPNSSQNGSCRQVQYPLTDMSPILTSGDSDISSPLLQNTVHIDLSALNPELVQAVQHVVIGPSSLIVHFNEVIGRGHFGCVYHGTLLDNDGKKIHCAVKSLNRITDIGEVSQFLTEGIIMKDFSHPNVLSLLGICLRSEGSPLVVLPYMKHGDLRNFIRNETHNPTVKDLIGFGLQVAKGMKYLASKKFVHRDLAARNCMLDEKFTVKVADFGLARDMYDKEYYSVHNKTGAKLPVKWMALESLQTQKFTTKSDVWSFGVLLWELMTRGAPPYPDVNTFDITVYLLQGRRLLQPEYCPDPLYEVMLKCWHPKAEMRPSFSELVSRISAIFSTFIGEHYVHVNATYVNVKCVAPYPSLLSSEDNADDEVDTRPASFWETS

[6] = molecular target: T1, Serine/threonine-protein kinase Chk1 (Homo sapiens) (UniProt O14757); assay: Ratio of compound to staurosporine binding affinity to CHK1 in presence of DTT
T1 sequence (whole entry): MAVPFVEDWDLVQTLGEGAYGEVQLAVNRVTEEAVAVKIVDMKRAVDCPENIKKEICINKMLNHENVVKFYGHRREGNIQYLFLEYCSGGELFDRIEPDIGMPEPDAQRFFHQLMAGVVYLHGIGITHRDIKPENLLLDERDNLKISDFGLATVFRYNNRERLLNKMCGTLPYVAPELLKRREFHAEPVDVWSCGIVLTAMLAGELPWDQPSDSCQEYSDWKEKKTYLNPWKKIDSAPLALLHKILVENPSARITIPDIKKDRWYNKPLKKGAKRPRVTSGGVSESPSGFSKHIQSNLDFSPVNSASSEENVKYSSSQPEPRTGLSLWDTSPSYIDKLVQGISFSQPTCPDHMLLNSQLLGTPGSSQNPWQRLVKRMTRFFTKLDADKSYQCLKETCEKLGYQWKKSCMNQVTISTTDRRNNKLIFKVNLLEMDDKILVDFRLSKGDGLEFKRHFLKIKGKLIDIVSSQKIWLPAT

[7] = molecular target: Fibroblast growth factor receptor 2 (Homo sapiens) (UniProt P21802); assay: Binding affinity to human FGFR2 at 500 nM by cell-based competition binding assay relative to control in presence of DTT
Outline: (§3)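 Commercial (Ambit) competitive kinase-binding panel of 90 kinases measured the binding profile. Run under reducing conditions of 7.5 mM DTT. Binding is expressed relative to control.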

[8] = molecular target: Cyclin-dependent kinase 3 (Homo sapiens) (UniProt Q00526); assay: Binding affinity to human CDK3 at 200 nM by cell-based competition binding assay relative to control in presence of DTT; outline: as §1
Sequence of Cyclin-dependent kinase 3 (Homo sapiens) (Q00526 whole entry, looked up): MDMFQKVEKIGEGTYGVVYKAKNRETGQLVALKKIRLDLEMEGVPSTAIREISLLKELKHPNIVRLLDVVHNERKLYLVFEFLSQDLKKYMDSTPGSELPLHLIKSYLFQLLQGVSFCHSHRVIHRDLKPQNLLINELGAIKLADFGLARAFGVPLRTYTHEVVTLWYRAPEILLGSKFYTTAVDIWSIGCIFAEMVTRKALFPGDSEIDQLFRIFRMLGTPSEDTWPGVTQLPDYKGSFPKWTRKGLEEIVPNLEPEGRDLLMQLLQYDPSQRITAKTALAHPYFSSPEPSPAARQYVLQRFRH

[9] = molecular target: Atypical kinase COQ8A, mitochondrial (Homo sapiens) (UniProt Q8NI60); assay: Binding affinity to human ADCK3 at 200 nM by cell-based competition binding assay relative to control in presence of DTT; outline: as §1
Sequence of Atypical kinase COQ8A, mitochondrial (Homo sapiens) (Q8NI60 163-647 limits assumed): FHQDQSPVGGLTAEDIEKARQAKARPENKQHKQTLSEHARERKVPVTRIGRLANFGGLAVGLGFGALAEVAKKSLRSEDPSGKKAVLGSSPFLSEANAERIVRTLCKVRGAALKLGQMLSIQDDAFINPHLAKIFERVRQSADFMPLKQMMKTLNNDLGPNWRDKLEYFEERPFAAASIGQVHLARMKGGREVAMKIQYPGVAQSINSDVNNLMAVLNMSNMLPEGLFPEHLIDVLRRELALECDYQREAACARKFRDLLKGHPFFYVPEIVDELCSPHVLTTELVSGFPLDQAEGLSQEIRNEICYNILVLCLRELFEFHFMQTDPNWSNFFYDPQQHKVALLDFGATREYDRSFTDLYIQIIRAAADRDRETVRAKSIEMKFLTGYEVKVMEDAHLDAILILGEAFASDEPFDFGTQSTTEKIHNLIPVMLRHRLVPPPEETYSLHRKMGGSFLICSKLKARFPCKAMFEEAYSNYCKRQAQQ

[10] = molecular target: Epidermal growth factor receptor (Homo sapiens) (UniProt P00533); assay: Binding affinity to human EGFR at 200 nM by cell-based competition binding assay relative to control in presence of DTT; outline: as §3
[11] = molecular target: Tyrosine-protein kinase receptor UFO (Homo sapiens) (UniProt P30530); assay: Binding affinity to human AXL at 200 nM by cell-based competition binding assay relative to control in presence of DTT; outline: as §1
[12] = molecular target: T2, 3-phosphoinositide-dependent protein kinase 1 (Homo sapiens) (UniProt O15530); assay: Binding affinity to human PDPK1 at 200 nM by cell-based competition binding assay relative to control in presence of DTT
T2 sequence (whole entry): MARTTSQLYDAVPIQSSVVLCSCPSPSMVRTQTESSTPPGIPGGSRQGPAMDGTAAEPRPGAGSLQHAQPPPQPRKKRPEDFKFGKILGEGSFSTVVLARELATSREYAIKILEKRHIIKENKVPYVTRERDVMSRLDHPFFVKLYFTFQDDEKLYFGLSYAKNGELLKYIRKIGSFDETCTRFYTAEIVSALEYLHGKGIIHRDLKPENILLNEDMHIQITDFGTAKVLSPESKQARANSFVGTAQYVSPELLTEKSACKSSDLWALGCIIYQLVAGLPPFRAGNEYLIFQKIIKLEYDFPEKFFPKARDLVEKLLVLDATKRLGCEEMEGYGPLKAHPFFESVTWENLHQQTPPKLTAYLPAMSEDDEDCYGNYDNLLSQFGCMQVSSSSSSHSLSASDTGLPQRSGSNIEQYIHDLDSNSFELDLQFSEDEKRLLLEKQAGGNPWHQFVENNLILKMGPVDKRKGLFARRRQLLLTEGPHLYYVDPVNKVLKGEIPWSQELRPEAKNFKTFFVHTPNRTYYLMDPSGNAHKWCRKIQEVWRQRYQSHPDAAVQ

[13] = molecular target: Non-receptor tyrosine-protein kinase TYK2 (Homo sapiens) (UniProt P29597); assay: Binding affinity to human TYK2 kinase domain 2 at 50 nM by cell-based competition binding assay relative to control in presence of DTT
[14] = molecular target: T3, Aurora kinase A (Homo sapiens) (UniProt O14965); assay: Binding affinity to human aurora kinase A at 50 nM by cell-based competition binding assay relative to control in presence of DTT
T3 sequence (whole entry): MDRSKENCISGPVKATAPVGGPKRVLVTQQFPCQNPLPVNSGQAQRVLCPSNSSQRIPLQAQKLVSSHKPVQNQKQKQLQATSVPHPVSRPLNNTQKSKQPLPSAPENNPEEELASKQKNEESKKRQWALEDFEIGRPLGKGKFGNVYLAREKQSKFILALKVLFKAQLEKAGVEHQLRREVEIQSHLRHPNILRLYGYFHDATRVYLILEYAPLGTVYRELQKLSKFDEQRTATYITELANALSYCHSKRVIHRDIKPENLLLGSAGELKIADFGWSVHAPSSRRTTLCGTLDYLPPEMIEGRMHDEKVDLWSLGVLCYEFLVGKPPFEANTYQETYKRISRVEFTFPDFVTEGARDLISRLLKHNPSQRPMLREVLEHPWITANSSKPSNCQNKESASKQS

[15] = molecular target: Angiopoietin-1 receptor (Homo sapiens) (UniProt Q02763); assay: Binding affinity to human TIE2 at 50 nM by cell-based competition binding assay relative to control in presence of DTT
Sequence of Angiopoietin-1 receptor (Homo sapiens) (Q02763 whole entry): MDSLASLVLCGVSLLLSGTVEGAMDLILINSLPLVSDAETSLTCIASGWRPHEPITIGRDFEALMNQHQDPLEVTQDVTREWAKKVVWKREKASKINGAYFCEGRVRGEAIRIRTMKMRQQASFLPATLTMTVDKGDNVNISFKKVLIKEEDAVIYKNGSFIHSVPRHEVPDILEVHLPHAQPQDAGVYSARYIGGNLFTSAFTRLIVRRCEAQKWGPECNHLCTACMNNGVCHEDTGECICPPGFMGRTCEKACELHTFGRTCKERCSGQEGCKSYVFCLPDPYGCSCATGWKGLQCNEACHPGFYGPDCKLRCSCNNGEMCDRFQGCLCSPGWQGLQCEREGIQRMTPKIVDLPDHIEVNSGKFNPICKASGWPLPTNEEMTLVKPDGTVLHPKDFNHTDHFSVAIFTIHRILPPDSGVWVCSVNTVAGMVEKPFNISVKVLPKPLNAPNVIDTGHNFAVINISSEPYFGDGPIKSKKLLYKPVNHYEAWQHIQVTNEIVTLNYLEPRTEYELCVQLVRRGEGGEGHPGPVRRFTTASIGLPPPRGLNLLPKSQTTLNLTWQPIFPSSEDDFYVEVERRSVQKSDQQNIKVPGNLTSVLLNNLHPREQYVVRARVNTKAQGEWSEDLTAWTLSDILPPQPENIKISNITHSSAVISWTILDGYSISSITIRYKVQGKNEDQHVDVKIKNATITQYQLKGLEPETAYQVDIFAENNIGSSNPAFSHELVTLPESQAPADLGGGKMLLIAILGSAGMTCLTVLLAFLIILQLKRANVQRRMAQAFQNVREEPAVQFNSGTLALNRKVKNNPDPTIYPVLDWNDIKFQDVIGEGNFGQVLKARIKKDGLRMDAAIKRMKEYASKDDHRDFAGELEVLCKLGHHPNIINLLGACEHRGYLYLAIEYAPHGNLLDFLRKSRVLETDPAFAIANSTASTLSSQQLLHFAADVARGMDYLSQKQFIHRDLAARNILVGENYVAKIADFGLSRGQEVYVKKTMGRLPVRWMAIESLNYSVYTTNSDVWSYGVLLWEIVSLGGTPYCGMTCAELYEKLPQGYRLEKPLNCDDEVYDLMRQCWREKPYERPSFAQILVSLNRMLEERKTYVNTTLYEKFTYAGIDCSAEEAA

CO[C@@H]1[C@H](N(C)C(=O)CCC(=O)NCCC(=O)NCCC(=O)NCCC(N)=O)C[C@H]2O[C@]1(C)n1c3ccccc3c3c4c(c5c6ccccc6n2c5c31)C(=O)NC4
Activity [1]: 35%
Activity [2]: 2.4%
Activity [3]: 7.4%
Activity [4]: 92%
Activity [5]: 46%
Selectivity ratio [6]: 84
Activity [7]: 27%

CO[C@@H]1[C@H](N(C)C(=O)CCC(=O)NCCC(=O)NCCC(=O)NCCC(=O)NCCC(=O)NCCC(=O)NCCC(=O)NCCC(=O)N[C@H]2CSSC[C@@H](C(=O)NCC(N)=O)NC(=O)CNC(=O)[C@H](Cc3ccccc3)NC(=O)[C@H](C(C)C)NC(=O)[C@H](CCCNC(=N)N)NC(=O)[C@H](Cc3ccccc3)NC(=O)[C@H](C(C)C)NC2=O)C[C@H]2O[C@]1(C)n1c3ccccc3c3c4c(c5c6ccccc6n2c5c31)C(=O)NC4 ({Staurosporine-Suc-βAla-βAla-βAla-βAla-βAla-βAla-βAla}-CVFRVFGCG-NH2; disulfide 1-8)
Activity [8]: 100%
Activity [9]: 96%
Activity [10]: 96%
Activity [11]: 58%
Activity [12]: 16%

CO[C@@H]1[C@H](N(C)C(=O)CCC(=O)NCCC(=O)NCCC(=O)NCCC(=O)NCCC(=O)NCCC(=O)NCCC(=O)NCCC(=O)N[C@H]2CNC(=O)C[C@@H](C(N)=O)NC(=O)CNC(=O)[C@H](Cc3ccccc3)NC(=O)[C@H](C(C)C)NC(=O)[C@H](CCCNC(=N)N)NC(=O)[C@H](Cc3ccccc3)NC(=O)[C@H](C(C)C)NC2=O)C[C@H]2O[C@]1(C)n1c3ccccc3c3c4c(c5c6ccccc6n2c5c31)C(=O)NC4 ({Staurosporine-Suc-βAla-βAla-βAla-βAla-βAla-βAla-βAla}-[Dap]VFRVFGD-NH2; lactam 1-8)
Activity [13]: 100%
Activity [14]: 63%
Activity [15]: 100%
